Activity calls are given as the source filed them. No cut-off for these calls is given here.
Columns and labels:
[1] = (§1) Binding affinity to C-terminal His-tagged human BCL-2 (1 to 211 residues) expressed in Escherichia coli/recombinant human VHL (54 to end residues) fused to human N-terminal GST-tagged elongin-C/elongin -B/N-terminal His-tagged CUL2/Rbx1 expressed in baculovirus infected Sf21 insect cells measured after 2 hrs by AlphaScreen assay
Procedure, shortened: (§2)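 AlphaScreen displacement, run with or without VCB. Biotin-Bim (80 nM, for BCL-2) or biotin-Bad (16 nM, for BCL-XL) was combined with serially diluted compound and 6×His protein in 25 mM HEPES pH 7.5, 100 mM NaCl, 0.1% BSA, 0.005% Tween 20. Anti-His acceptor beads were added for 1 h at room temperature, then streptavidin donor beads for 30 min in the dark. Ki was fitted by one-site competitive model from peptide concentration and measured Kd values; reported as mean ± SD of at least two experiments in triplicate.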

Bcl-2-like protein 1 = Bcl-2-like protein 1 (Homo sapiens, UniProt Q07817); assay: Displacement of biotin-tagged LWAAQRYGRELRRMSDEFEGSFKGL from human BCL-XL expressed in Escherichia coli measured after 2 hrs by AlphaScreen assay
Procedure, shortened: (§3)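 AlphaScreen displacement, run with or without VCB. Anti-His acceptor beads were added for 1 h at room temperature, then streptavidin donor beads for 30 min in the dark. Ki was fitted by one-site competitive model from peptide concentration and measured Kd values; reported as mean ± SD of at least two experiments in triplicate.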

RS4-11 [2] = assay: Cytotoxicity against human RS4-11 cells assessed as reduction in cell viability measured after 48 hrs in presence of VHL-032 by MTS assay; format: functional, cell-based; details: RS4-11, 48 h
Procedure, shortened: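 RS4;11 cells were pretreated with 10 µM VHL-032, then exposed to compound for 48 h. Viability was read by MTS; three independent experiments in triplicate.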

MOLT-4 [3] = assay: Induction of apoptosis in human MOLT-4 cells assessed as […] in full caspase-3 level at up to 1000 nM measured after 16 hrs by immunoblotting analysis; format: functional, cell-based
Procedure, shortened: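 MOLT-4 cells were treated at a range of concentrations for 16 h. Lysates were immunoblotted for cleaved and full caspase-3, cleaved and full PARP, and β-actin; blots representative of three experiments.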

[4] = target: Apoptosis regulator Bcl-2 (Homo sapiens, UniProt P10415); assay: Displacement of biotin-tagged MRPEPATIAQELRRIGDEFNA from C-terminal His-tagged human BCL-2 (1` to 211 residues) expressed in Escherichia coli measured after 2 hrs by AlphaScreen assay; procedure, shortened: as §3
[5] = target: T1, von Hippel-Lindau disease tumor suppressor/Bcl-2-like protein 1 (Homo sapiens, UniProt Q07817+P40337); assay: Binding affinity to Halo-tagged VHL/HiBiT-tagged BCL-XL (unknown origin) expressed in HEK293T cells assessed as ternary complex formation at up to 100000 nM measured after 6 hrs by NanoBRET assay; format: cell-based
Procedure, shortened: (§4)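 NanoBRET in live HEK 293T cells. Cells were transfected with HaloTag-VHL (1 µg), HiBit-BCL-XL or HiBit-BCL-2 (10 ng) and LgBit (10 ng). After 24 h they were seeded at 2×10^4 per well in Opti-MEM with 4% FBS, with or without HaloTag 618 ligand, and held overnight. Serial compound doses were given for 6 h at 37 °C, then Nano-Glo substrate was added and mBRET ratios read. Mean ± s.e.m. of two experiments in triplicate.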
Target sequence in this assay (P40337 whole entry, looked up): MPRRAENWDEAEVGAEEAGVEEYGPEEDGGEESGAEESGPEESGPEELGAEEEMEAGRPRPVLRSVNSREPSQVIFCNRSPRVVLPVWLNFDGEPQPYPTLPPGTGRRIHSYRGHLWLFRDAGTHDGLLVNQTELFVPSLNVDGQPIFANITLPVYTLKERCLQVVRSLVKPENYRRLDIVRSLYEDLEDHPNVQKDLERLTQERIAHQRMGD
Target sequence in this assay (Q07817 whole entry, looked up): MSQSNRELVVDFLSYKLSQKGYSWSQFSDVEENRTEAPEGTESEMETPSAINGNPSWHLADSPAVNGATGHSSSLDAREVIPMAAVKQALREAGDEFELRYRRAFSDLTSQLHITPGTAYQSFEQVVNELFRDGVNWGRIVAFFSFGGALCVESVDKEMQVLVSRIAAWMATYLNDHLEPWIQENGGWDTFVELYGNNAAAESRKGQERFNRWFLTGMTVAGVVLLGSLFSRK

MOLT-4 [6] = assay: Induction of apoptosis in human MOLT-4 cells assessed as early apoptotic cells at 10 nM measured after 48 hrs by annexinV-FITC/propidium iodide staining based flow cytometry (reference value: 2%); format: functional
[7] = as §1, with “cells assessed as ternary complex formation at up to 100000 nM” for “cells”, “30 mins” for “2 hrs”, “AlphaLISA” for “AlphaScreen”
Procedure, shortened: (§5)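 Cell-free ternary complex AlphaLISA: 6×His-tagged BCL-XL, BCL-2 or MCL-1 (20 nM) mixed with serially diluted compound (4× dilution) and GST-VCB (20 nM) in 25 mM HEPES pH 7.5, 100 mM NaCl, 0.1% BSA, 0.005% Tween 20. After 30 min at room temperature, glutathione donor beads were added for 15 min, then anti-His acceptor beads for 45 min in the dark. Luminescence was plotted against log compound concentration.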

[8] = target: T1, von Hippel-Lindau disease tumor suppressor/Bcl-2-like protein 1; assay: Binding affinity to VHL/ BCL-XL in human RS4-11 cells assessed as ternary complex formation at up to 300 nM measured after 12 hrs in presence of VHL-032 by immunoprecipitation assay; format: cell-based
Target sequence in this assay (P40337 whole entry, looked up): as the sequence (P40337 whole entry, looked up) above
Target sequence in this assay (Q07817 whole entry, looked up): as the sequence (Q07817 whole entry, looked up) above

RS4-11 [9] = assay: Cytotoxicity against human RS4-11 cells assessed as reduction in cell viability measured after 48 hrs by MTS assay; format: functional, cell-based; details: RS4-11, 48 h
[10] = target: T1, von Hippel-Lindau disease tumor suppressor/Bcl-2-like protein 1; assay: Protac activity at VHL/BCL-XL in human MOLT-4 cells assessed as induction of BCL-XL degradation at 10 uM pretreated with VHL-032 followed by compound treatement measured after 12 hrs by Western blot analysis; format: cell-based
Procedure, shortened: (§6)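 MOLT-4 cells were pretreated with 10 µM VHL-032 or 1 µM MG-132, followed by 12 h compound treatment. BCL-XL and β-actin were immunoblotted; blots representative of three experiments.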
Target sequence in this assay (P40337 whole entry, looked up): as the sequence (P40337 whole entry, looked up) above
Target sequence in this assay (Q07817 whole entry, looked up): as the sequence (Q07817 whole entry, looked up) above

[11] = Binding affinity to human BCL-XL expressed in Escherichia coli/recombinant human VHL (54 to end residues) fused to human N-terminal GST-tagged elongin-C/elongin -B/N-terminal His-tagged CUL2/Rbx1 expressed in baculovirus infected Sf21 insect cells assessed as ternary complex formation at up to 100000 nM measured after 30 mins by AlphaLISA assay; procedure, shortened: as §5
[12] = target: T1, von Hippel-Lindau disease tumor suppressor/Bcl-2-like protein 1; assay: Protac activity at VHL/BCL-XL in human MOLT-4 cells assessed as decrease in BCL-XL protein level by densitometric analysis; format: cell-based
Procedure, shortened: (§7)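 MOLT-4 or RS4;11 cells were treated at a range of concentrations for 16 h. BCL-XL was immunoblotted with β-actin loading control, and band densitometry was normalised to β-actin. Mean ± SD of three independent experiments in triplicate.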
Target sequence in this assay (Q07817 whole entry): as the sequence (Q07817 whole entry, looked up) above
Target sequence in this assay (P40337 whole entry): as the sequence (P40337 whole entry, looked up) above

MOLT-4 [13] = assay: Induction of apoptosis in human MOLT-4 cells assessed as late apoptotic cells at 10 nM measured after 48 hrs by annexinV-FITC/propidium iodide staining based flow cytometry (reference value: 1%); format: functional
[14] = target: T1, von Hippel-Lindau disease tumor suppressor/Bcl-2-like protein 1; assay: Protac activity at VHL/BCL-XL in human MOLT-4 cells assessed as induction of BCL-XL degradation at 10 uM pretreated with MG-132 followed by compound treatement measured after 12 hrs by Western blot analysis; format: cell-based; procedure, shortened: as §6
Target sequence in this assay (P40337 whole entry, looked up): as above
Target sequence in this assay (Q07817 whole entry, looked up): as the sequence (Q07817 whole entry, looked up) above

[15] = target: T1, von Hippel-Lindau disease tumor suppressor/Bcl-2-like protein 1; assay: Protac activity at VHL/BCL-XL in human RS4-11 cells assessed as decrease in BCL-XL protein level by densitometric analysis; format: cell-based; procedure, shortened: as §7
Target sequence in this assay (Q07817 whole entry): as the sequence (Q07817 whole entry, looked up) above
Target sequence in this assay (P40337 whole entry): as the sequence (P40337 whole entry, looked up) above

[16] = target: von Hippel-Lindau disease tumor suppressor/Apoptosis regulator Bcl-2 (Homo sapiens) (UniProt P10415+P40337); assay: Binding affinity to Halo-tagged VHL/HiBiT-tagged BCL-2 (unknown origin) expressed in HEK293T cells assessed as ternary complex formation at up to 100000 nM measured after 6 hrs by NanoBRET assay; format: cell-based; procedure, shortened: as §4
[17] = Binding affinity to human BCL-XL expressed in Escherichia coli/recombinant human VHL (54 to end residues) fused to human N-terminal GST-tagged elongin-C/elongin -B/N-terminal His-tagged CUL2/Rbx1 expressed in baculovirus infected Sf21 insect cells measured after 2 hrs by AlphaScreen assay; procedure, shortened: as §2
[18] = target: T1, von Hippel-Lindau disease tumor suppressor/Bcl-2-like protein 1; assay: Protac activity at VHL/BCL-XL in human platelets assessed as decrease in BCL-XL protein level at up to […] measured after 16 hrs by Western blot analysis; details: Platelet
Procedure, shortened: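 Washed human platelets were treated for 16 h at a range of concentrations, and BCL-XL was measured by western blotting.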
Target sequence in this assay (P40337 whole entry, looked up): as above
Target sequence in this assay (Q07817 whole entry, looked up): as the sequence (Q07817 whole entry, looked up) above

von Hippel-Lindau disease tumor suppressor/Apoptosis regulator Bcl-2 (Homo sapiens), sequence (P10415 whole entry, looked up, the tested form may be a part): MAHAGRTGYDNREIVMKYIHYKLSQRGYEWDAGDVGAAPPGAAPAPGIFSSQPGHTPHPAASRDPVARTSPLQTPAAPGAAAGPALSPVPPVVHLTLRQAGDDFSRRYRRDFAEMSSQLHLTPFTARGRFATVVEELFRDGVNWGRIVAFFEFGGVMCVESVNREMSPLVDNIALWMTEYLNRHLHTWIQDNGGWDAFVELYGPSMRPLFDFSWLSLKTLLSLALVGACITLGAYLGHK
von Hippel-Lindau disease tumor suppressor/Apoptosis regulator Bcl-2 (Homo sapiens), sequence (P40337 whole entry, looked up, the tested form may be a part): as the sequence (P40337 whole entry, looked up) above
Apoptosis regulator Bcl-2, sequence (P10415 whole entry): as the sequence (P10415 whole entry, looked up, the tested form may be a part) above
Bcl-2-like protein 1, sequence (Q07817 whole entry): as the sequence (Q07817 whole entry, looked up) above

Ki (Bcl-2-like protein 1): 2.59 nM | Kd [4]: 1.22 nM | Activity [5]: Active | Activity [8]: inactive | Activity [10]: inactive | DC50 [12]: 14.3 nM | Activity [14]: inactive | DC50 [15]: 11.6 nM | Activity [16]: Active | Activity [18]: inactive
SMILES: Cc1ncsc1-c1ccc([C@H](C)NC(=O)[C@@H]2C[C@@H](O)CN2C(=O)[C@@H](NC(=O)CCCCCCCCC(=O)NC[C@]2(C)CCC(c3ccc(Cl)cc3)=C(CN3CCN(c4ccc(C(=O)NS(=O)(=O)c5ccc(N[C@H](CCN6CCOCC6)CSc6ccccc6)c(S(=O)(=O)C(F)(F)F)c5)cc4)CC3)C2)C(C)(C)C)cc1
Kd [1]: 0.53 nM | IC50 (RS4-11 [2]): 209 nM | Activity (MOLT-4 [3]): Active | Activity (MOLT-4 [6]): 25% | Activity [7]: Active | IC50 (RS4-11 [9]): 11.3 nM | Activity [11]: Active | Activity (MOLT-4 [13]): 21% | Kd [17]: 0.65 nM

Reference: ChEMBL document CHEMBL5053511, “Discovery of a Novel BCL-XL PROTAC Degrader with Enhanced BCL-2 Inhibition” (J Med Chem, 2021)
